We go through 48 sequences from the EternaBench riboswitch data.

Broadly, the apparent Kd is the concentration giving half-maximal binding under the conditions of the assay.

This data set deals with MS2 coat protein. The data set is described as follows: apparent Kd, MS2 coat protein; higher = weaker binding; RNA-MaP array; FMN 200 µM where present. In a few lines: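 Stalled E. coli RNA polymerase transcribed the designs on Illumina sequencing-chip clusters. SNAP-549-labelled MS2 coat protein was titrated from 0.7 or 1.5 nM, doubling to 3 µM, without and then with constant ligand, in 100 mM Tris-HCl pH 7.5, 80 mM KCl, 4 mM MgCl2, BSA, DTT, yeast tRNA and Tween-20. Per-cluster binding curves were fitted to green signal normalised to red-channel RNA signal and control-cluster median Fmax. The apparent Kd is the median of the filtered fits.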

Where [1] appears, read: designed as: OFF switch for flavin mononucleotide, no ligand.
Setting [2] is: ligand present: flavin mononucleotide, designed as: OFF switch for flavin mononucleotide.
[3] abbreviates: designed as: ON switch for flavin mononucleotide, no ligand.
The mark [4] stands for this setting: ligand present: flavin mononucleotide, designed as: ON switch for flavin mononucleotide.

Consider “CUUUAGUGAGGAUAUCAGUAGUAAUACAAUAGUAUUACUGCUGAGAAGGCACAUGAGGAUCACCCAUGUUCCUC”, for which the “apparent Kd” value reads like this: under setting [1], 38.1 nM; under setting [2], 169 nM.

On to “AAAUAGACAGGAUAUGCAUGAAAAUUAAAAAAAAAAAAAAAACAUGAGGAUCACCCAUGUAGAAGGGUCAAAAA”, for which the “apparent Kd” value under setting [1] amounted to 107 nM and the “apparent Kd” value under setting [2] was 99.5 nM.

On to “GUGGUACAUGAGGAUCACCCAUGUUAGGAUAUCGCGUGAGGUUUUGCUUCCGCGCGCGCGAGAAGGGACGUCUU”, for which the “apparent Kd” value was 28.3 nM under setting [1] and 23.9 nM under setting [2].

Take “UGGGCGUGUGUCAGGAUAUGUGCUCUUCCUAGAGCGUAGAAGGGACAUGAGGAUCACCCAUGUCGAAUUGCCAA”: the “apparent Kd” value reads like this: under setting [1], 17.4 nM; under setting [2], 30.7 nM.

In the case of “ACACGACAUGAGGAUCACCCAUGUGAGGAUAUCGAUCUACACUAUGCCCAUAGUCUCUCGAGAAGGCACACUAA”, the “apparent Kd” value is 30.6 nM under setting [1] and 31.7 nM under setting [2].

“ACAUGAUAUGUAGGAUAUCACAACAUGAGUUUUAUUAUUGUUAUUUAUGAUUGAGAAGGACAUUUACAUGAGGAUCACCCAUGU”: the “apparent Kd” value by setting is: under setting [1], 17.8 nM; under setting [2], 12.3 nM.

In the case of “CCCAAACUUGGGCUUGGUGGUGCAUAGGAUAUCCUUGAACAUGAGGAUCACCCAUGUACAACUGUGGAGAAGGGUGCAGGGCCU”, the “apparent Kd” value is 372 nM under setting [3] and 111 nM under setting [4].

For the sequence “GCAGCGUAUGUAGGAUAUCGGUCAGUUUCUGAUCGAGAAGGACAUGAGGAUCACCCAUGUAAAUUACCGACUUUGUCGGGUUGC”, the “apparent Kd” value reads like this: under setting [1], 10.2 nM; under setting [2], 20.1 nM.

Regarding “UGGUGAAGUGUAGGAUAUGGAGAUGGGUUUUGGCCAGAAGGACAUGAGGAUCACCCAUGUGGUAGAGGGUUGGUGGUGGCUCGU”, the “apparent Kd” value is 31.6 nM under setting [1] and 24.3 nM under setting [2].

With “AUUUAUGGCCAGAAGGACAUGAGGAUCACCCAUGUAGGAUAUGGACGAUUUUGCUCGGCGGUUUGUUUACGAAGCACCGGUGGU”, the “apparent Kd” value runs as follows: under setting [3], 12.8 nM; under setting [4], 6.91 nM.

Turning to “GGAGACCUCACAGGAUAUGCUGGACUUUGUCCAGCAGAAGGGUGAAACAUGAGGAUCACCCAUGUUGGUCUCCAAAUAUUUAAU”, the “apparent Kd” value runs as follows: under setting [3], 660 nM; under setting [4], 54.1 nM.

On to “GUUGGCUGAGGAUAUGCUUGCGUGCUUUUGUGUCGCGGGUGACAUGAGGAUCACCCAUGUAGAAGGUGGUCGGC”, for which the “apparent Kd” value is, setting by setting: under setting [1], 818 nM; under setting [2], 673 nM.

Regarding “UUACAUACAAAGGUACAUGAGGAUCACCCAUGUUUGUUGGGAAGAAGGGUAACAGUACUACACAUACAGGAUAUUUCACAAAUA”, the “apparent Kd” value was 86.8 nM under setting [3] and 56.4 nM under setting [4].

Turning to “CUGAGCUGAGGAUAUACAUGAGGAUCACCCAUGUUAAGCAGCUAGCGUAAAAGCAGAUGUAGAAGGCAGUUCGG”, the “apparent Kd” value runs as follows: under setting [1], 18.9 nM; under setting [2], 20.3 nM.

Take “AUCAGCUCGUCAGGAUAUACGUCGUGGUAAGAUCACAUGAGGAUCACCCAUGUAGAAGGGACGAGCUGAUAAGCACGAAAGUGC”: the “apparent Kd” value under setting [1] turned out to be 745 nM and the “apparent Kd” value under setting [2] is 47.1 nM.

For the sequence “GCGUCAGAAUUAAUUGUGACAUACAGAAGGCAAAAGUUAGGAUUAGACAUGAGGAUCACCCAUGUUGAGGAUAUGUAGAGAAUC”, the “apparent Kd” value turned out to be 9.69 nM under setting [1] and 8.52 nM under setting [2].

Consider “AAUAAUAAUGUCAGGAUAUCUAGAGCCUCGGCUCUAGAGAAGGGACAUGAGGAUCACCCAUGUCACUCAAUAAU”, for which the “apparent Kd” value worked out at 17.9 nM under setting [1] and 24.3 nM under setting [2].

On to “GCAGCUAUUAUUAUACAUGAGGAUCACCCAUGUUACAUGUGUAAGGAUAUUGAAGUUUUUAUAAUCAAGAAGGUACUAUGCUGC”, for which the “apparent Kd” value was found to be 14.4 nM under setting [3] and 9.33 nM under setting [4].

“AAAAUCUAUAGAGGAUAUCGUUUUUAAAGAAAAUGAGAAGGCUAACAAUCAUGAGGACAUGAGGAUCACCCAUGUUGUGACCAU”: the “apparent Kd” value under setting [3] turned out to be 19.6 nM and the “apparent Kd” value under setting [4] was 10.2 nM.

Take “AGCUAUUAAUCAGGAUAUAGGGACAUGAGGAUCACCCAUGUGUACAUGAUAAAAUGUGAUCACGUCUAGAAGGGAUUACUAACA”: the “apparent Kd” value was 77 nM under setting [3] and 79.8 nM under setting [4].

As for “GGACGGUUAGUCAGGAUAUGCUCUACCUCGGUAGAGCAGAAGGGACAUGAGGAUCACCCAUGUGAUAACUGUUC”, the “apparent Kd” value reads like this: under setting [1], 27.4 nM; under setting [2], 34.8 nM.

Regarding “CUCGGACAUGAGGAUCACCCAUGUGAGGAUAUGGUGCUAUCGUCAUUAGACGAUUGCGUUAGAAGGCACAAAUG”, the “apparent Kd” value under setting [1] amounted to 41.5 nM and the “apparent Kd” value under setting [2] amounted to 54.6 nM.

In the case of “GGUACUCAAAGAGUACCAAUACGAACAUGAGGAUCACCCAUGUAGGAUAUGCUACUCAAAGAGUAGCAGAAGGACAUGUACCUA”, the “apparent Kd” value was found to be 17.5 nM under setting [1] and 99.2 nM under setting [2].

Take “CCUCUAACCUAGGAUAUAGGUAGACCUAGUCGCCUAGAAGGAGGUACAUGAGGAUCACCCAUGUAUAUUGGGCU”: the “apparent Kd” value was 277 nM under setting [1] and 127 nM under setting [2].

For the sequence “UUCAUGUAAGGAUAUGCGGGCGGGCGCGUUUGUGUUUGUUUGUAGAAGGUACAUGAGGAUCACCCAUGUACUGG”, the “apparent Kd” value is 22 nM under setting [1] and 68.2 nM under setting [2].

In the case of “UUUCCCUGGCAAGGAUAUCCUGUGCGGUUCCGGCUCGUGUCUGUUACAUGAGGAUCACCCAUGUGGGAGAAGGUGCCUGUGGCU”, the “apparent Kd” value under setting [1] came to 53.2 nM and the “apparent Kd” value under setting [2] was 232 nM.

As for “GCGUCAGAAUUAAUUGUGACAUACAGAAGGCAAAAGUAAGGAUAAGACAUGAGGAUCACCCAUGUUGAGGAUAUGUAGAGAAUC”, the “apparent Kd” value stood at 10.7 nM under setting [1] and 8.64 nM under setting [2].

As for “UGAUCGAGAGAUCUUAGAUUCUGGUAGGAUAUGCAACAGUUGCGCUUUACAUGAGGAUCACCCAUGUAGAAGGACUAGAGUCUA”, the “apparent Kd” value under setting [1] turned out to be 5.86 nM and the “apparent Kd” value under setting [2] came to 6.1 nM.

On to “UCUUGACAUGAGGAUCACCCAUGUCAGGAUAUAGUAGGACAAAUAAAUAAAAGUUCUACUAGAAGGGACGUGGG”, for which the “apparent Kd” value is 20.4 nM under setting [1] and 26.7 nM under setting [2].

“GCAGACGUAGUGAGGAUAUGCUCUACCUCGGUAGAGCAGAAGGCACAUGAGGAUCACCCAUGUGAUUUUUCUGC”: the “apparent Kd” value under setting [1] stood at 40 nM and the “apparent Kd” value under setting [2] came out at 573 nM.

Consider “AAAAAGUGAGGAUAUGCACUGUCCUGUAGACGCGAGCAGUUGUAGAAGGCACAUGAGGAUCACCCAUGUUUAAA”, for which the “apparent Kd” value was found to be 25.1 nM under setting [1] and 22.5 nM under setting [2].

Turning to “AAAUAAAUUAGUAUGAUAUCUUCACAUGAGGAUCACCCAUGUCAGGAUAUUUGUCCUAAAAGGACAGAGAAGGGACAUACUAUA”, the “apparent Kd” value is, setting by setting: under setting [1], 6.08 nM; under setting [2], 8.31 nM.

Turning to “GGAGCCGGCACUGAGGAUAUUCAUAUUAAAACAUGAGGAUCACCCAUGUAGGCCAGAAGGCCUUGGGAGAAGGCAGGUCGGCCCG”, the “apparent Kd” value reads like this: under setting [3], 381 nM; under setting [4], 28.4 nM.

In the case of “CGUCCUUAGUGAGGAUAUCAGAAAAUACGGAAAUGAGAAGGCACAUGAGGAUCACCCAUGUAAAUAACGGCCGGUCUUGGCAGC”, the “apparent Kd” value under setting [1] came out at 7.96 nM and the “apparent Kd” value under setting [2] was found to be 21.6 nM.

Take “UUGGACGUCGUAGGAUAUGUAGGAUAUUCCUACAUGAGGAUCACCCAUGUUGACAUGGACGAAGGACAGAAGGACGAUGUCCAU”: the “apparent Kd” value by setting is: under setting [3], 479 nM; under setting [4], 134 nM.

With “CUUUCGUGAGGAUAUGUGGCUUCGAUCGUGAGAUCGAGAAAACAGAAGGCACAUGAGGAUCACCCAUGUUCCUC”, the “apparent Kd” value was found to be 41 nM under setting [1] and 515 nM under setting [2].

Regarding “AUUAUUAAGUUAGGAUAUAGUAAAAUAAUUUAAUUAGAAGGAGCUCACAUGAGGAUCACCCAUGUAAGAGGAUCACCCAUGUAU”, the “apparent Kd” value reads like this: under setting [1], 22.3 nM; under setting [2], 16.5 nM.

As for “GUAGUGUAUGUAGGAUAUGUGAAGGAAACCUUUACAGAAGGACAUGAGGAUCACCCAUGUAUUACAGUCAGCAAUCUGACUGUU”, the “apparent Kd” value by setting is: under setting [1], 28.4 nM; under setting [2], 107 nM.

For “GUGUUGUCAGGAUAUCUUACAUAACAAUCGUUGUUACCAUUGGAGAAGGGACAUGAGGAUCACCCAUGUUAUCC”, the “apparent Kd” value under setting [1] is 24.1 nM and the “apparent Kd” value under setting [2] was determined as 26.3 nM.

With “GGACGUUACAUCUACAUGAGGAUCACCCAUGUCUCUUGAGAUGAGGAUAUGUAUACGAAUCGUUUAUAGAAGGCAUGAACGUCC”, the “apparent Kd” value under setting [3] was 144 nM and the “apparent Kd” value under setting [4] stood at 138 nM.

Consider “AAAUAUAAGCGAGGAUAUAUACAUGAGGAUCACCCAUGUCCCAUGUCAUGAGCAUCAGCCAUGUAGUAGAAGGCGCACAUGAGG”, for which the “apparent Kd” value under setting [1] is 100 nM and the “apparent Kd” value under setting [2] worked out at 53.5 nM.

Regarding “GGAUAGGACAGAGGAUAUGCCGAUAGGAUCUACUAUCGAAGAAUCCUCACAUGAGGAUCACCCAUGUAGAAGGCUGUCCUAUCG”, the “apparent Kd” value by setting is: under setting [1], 23.8 nM; under setting [2], 131 nM.

Turning to “UCAUGAUGGAAGAAGGGAGUCGUGCAUGACAACUCAGGAUAUUUCACAUGAGGAUCACCCAUGUCGAAGUAACAGUGUUGAUCA”, the “apparent Kd” value is, setting by setting: under setting [1], 23.9 nM; under setting [2], 45.8 nM.

Regarding “UGGACCGAGCUAUCGGUUGACUGGGAGGAUAUGACAUGAGGAUCACCCAUGUGGGAUCUAAAUUGUCAGAAGGCUCGAUCUGGG”, the “apparent Kd” value reads like this: under setting [1], 258 nM; under setting [2], 257 nM.

For “CAGCGAUAGCUGAACAAUCUAUCUGAGGAUAUUCAUAAAACAUGAGGAUCACCCAUGUGAAAUUGGGAGAAGGCAGAUAGAUUG”, the “apparent Kd” value is, setting by setting: under setting [3], 7.7 nM; under setting [4], 4.42 nM.

As to “GAUCCUUCUGUUAGGAUAUGCUUCGGGCUUCCGCAGCAGAAGGAACAUGAGGAUCACCCAUGUCAAAUAAAAUC”, the “apparent Kd” value reads like this: under setting [1], 22.9 nM; under setting [2], 94.1 nM.

As to “GUCCGGCGUGUAGGAUAUGGAUCCGAUUAGGAUCCAGAAGGACAUGAGGAUCACCCAUGUACAUGUAAACAGUCAUCACCGGAC”, the “apparent Kd” value was determined as 6.4 nM under setting [1] and 7.41 nM under setting [2].

On to “GGAUAGGACAGAGGAUAUACGUGCUCGAGAUACUAGCAAAAUUUCCUCACAUGAGGAUCACCCAUGUAGAAGGCUGUCCUAUCG”, for which the “apparent Kd” value by setting is: under setting [1], 28.7 nM; under setting [2], 255 nM.
